A selection: hits, their analogues and other compounds. The true share with any hit is near 2.9%.
TRPC4 agonist = TRPC4 (mouse) channel activation; HEK293 TRPC4beta/mu-opioid, Fluo4 calcium fluorescence; hits give high values; B-score at 10 µM; 310,000 tested, 0.49% active; AID 2237;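 active = B-score above 5 SD of library B-scores, and initial fluorescence ratio not above library mean plus 5 SD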;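 note: positive B-score marks a calcium rise read as TRPC4 activation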
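Assay system: HEK293 stable line with TRPC4beta plus mu-opioid receptor. Times: dye 45 min RT, read 110 s. Measured by: kinetic Fluo4 calcium fluorescence. Measure: B score of integrated ratio. Controls: assay buffer as low control, maximal DAMGO as high control.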
TRPC4 block = blocks the mouse TRPC4 cation channel; HEK293 TRPC4beta/mu-opioid, DAMGO-evoked Fluo4 calcium flux; hits give low values; B-score at 10 µM; Q9QUQ5; 300,000 tested, 0.39% active;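 active = B-score over 3 SD under the library average, no early fluorescence shift, positive overall ratio signal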
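Test system – stable TRPC4beta/mu-opioid receptor HEK293 cells · Probe or stimulus – DAMGO, a submaximal dose followed by a maximal one · Dosing – one concentration per compound · Signal – Fluo4 calcium fluorescence by kinetic imaging, 5 s 1 Hz baseline · Evaluation – per-well B score of integrated baseline-normalized Fluo4 ratio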
Kir21 block = Kir2.1 (mouse) channel inhibition; 310,000 tested, 0.85% active; HEK293-Kir2.1, FluxOR thallium flux fluorescence; hits give low values; B-score at 10 µM; P35561;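 active = fluorescence ratio B-score at or below minus 3 SD of library scores, with starting-brightness B-score within 2 SD, cut at about -4.2 in these data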;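 note: channel flux triggered by added potassium and thallium sulfate stimulus; B-score of peak minus minimum fluorescence over baseline after thallium stimulus; more negative B-score means stronger Kir2.1 block with less thallium influx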
TRPC6 inh = blocks the mouse TRPC6 cation channel | HEK293-TRPC6, membrane potential dye, ACh-evoked depolarization; hits give low values | 310,000 tested, 1.1% active | B-score at 10 µM;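 active = B-score under library mean minus 3 SD, initial fluorescence not abnormally high, positive integrated signal ratio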;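 note: B-score derived from integrated fluorescence ratio over the kinetic read; more negative B-score means stronger inhibition of depolarization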
Target sequence (Q61143 whole entry, looked up): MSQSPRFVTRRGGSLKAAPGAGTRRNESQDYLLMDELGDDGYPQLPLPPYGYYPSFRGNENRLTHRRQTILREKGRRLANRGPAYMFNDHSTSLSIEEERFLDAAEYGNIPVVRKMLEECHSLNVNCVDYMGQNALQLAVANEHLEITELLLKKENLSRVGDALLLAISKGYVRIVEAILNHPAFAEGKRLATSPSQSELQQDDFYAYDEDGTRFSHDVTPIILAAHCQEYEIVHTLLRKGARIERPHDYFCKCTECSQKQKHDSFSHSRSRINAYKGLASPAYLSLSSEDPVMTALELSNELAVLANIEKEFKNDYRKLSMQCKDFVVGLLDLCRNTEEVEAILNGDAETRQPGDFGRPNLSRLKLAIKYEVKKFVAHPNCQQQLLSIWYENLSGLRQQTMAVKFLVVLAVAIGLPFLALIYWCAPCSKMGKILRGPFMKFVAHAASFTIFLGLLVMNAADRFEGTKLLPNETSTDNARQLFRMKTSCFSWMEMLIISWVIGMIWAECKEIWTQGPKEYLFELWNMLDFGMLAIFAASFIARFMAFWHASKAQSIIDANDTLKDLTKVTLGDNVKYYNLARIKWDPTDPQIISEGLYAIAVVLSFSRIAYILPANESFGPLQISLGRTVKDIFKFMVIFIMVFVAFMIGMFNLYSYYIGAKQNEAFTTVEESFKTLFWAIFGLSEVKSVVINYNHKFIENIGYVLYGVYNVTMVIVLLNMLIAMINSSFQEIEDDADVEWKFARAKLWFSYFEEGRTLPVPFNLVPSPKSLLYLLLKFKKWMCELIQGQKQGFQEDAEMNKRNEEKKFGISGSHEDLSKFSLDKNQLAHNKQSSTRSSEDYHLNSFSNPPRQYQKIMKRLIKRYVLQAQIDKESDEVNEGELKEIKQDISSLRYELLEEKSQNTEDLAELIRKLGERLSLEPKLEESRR
TRPC4 potent = allosterically enhances the mouse TRPC4 cation channel. HEK293 TRPC4beta/mu-opioid, DAMGO EC20, Fluo-4 Ca2+ flux; hits give high values. 310,000 tested, 0.42% active. Q9QUQ5. AID 2227. B-score at 10 µM;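 active = B-score of calcium response area above 5 SD of library B-scores, with initial fluorescence ratio within 5 SD of library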
TRPC6 activator = activates the mouse TRPC6 cation channel. 310,000 tested, 0.13% active. Q61143. HEK293-TRPC6 membrane potential dye fluorescence; hits give high values. B-score at 10 µM;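 active = B-score of the integrated fluorescence ratio above library mean plus 3 SD, and starting fluorescence ratio within library mean plus 5 SD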;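 note: higher score means more depolarization so channel activation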
TRPC4 spec 2 = second selectivity test of TRPC6 inhibitors: effect on mouse TRPC4 | shares compounds with TRPC6 inh | HEK293 TRPC4/MOR, membrane potential dye fluorescence; channel activated by saturating DAMGO dose | 920 tested, 42% active | inhibition, % at 10 µM | AID 2776;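 active = compounds whose fluorescence signal differed from control wells by over 3 SD, either direction, in both duplicate plates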
TRPC4 spec = mouse TRPC4 off-target activity of TRPC6 inhibitors; shares compounds with TRPC6 inh; HEK293 TRPC4/mu-opioid, membrane potential fluorescence; activity change, negative = inhibition, % at 10 µM; 920 tested, 61% active; AID 2777;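 active = rise or fall in signal beyond 3 SD of buffer-only wells in both replicate plates, either sign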;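 note: integrated kinetic ratio of fluorescence range over baseline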
HEK293 MPD ctr 2-1 = parental HEK293 nonspecific activity of TRPC6 inhibitors, second screen. shares compounds with TRPC6 inh. parental HEK293 membrane potential dye fluorescence; maximal acetylcholine challenge after compound addition. signal change vs control, % at 10 µM. 920 tested, 31% active. AID 2779;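 active = membrane potential signal moving either way by over 3 SD of the maximum-effect control, in both duplicate plates, meaning non-specific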
HEK293 MPD ctr-1 = checks TRPC6 inhibitor effects in parental HEK293 cells; shares compounds with TRPC6 inh; parental HEK293 membrane potential dye fluorescence; membrane potential signal change, % at 10 µM; 920 tested, 60% active;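 active = membrane potential signal shifting up or down by more than 3 SD of buffer-only wells, on both duplicate plates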
HEK293 MPD ctr-2 = parental HEK293 nonspecific activity of TRPC6 modulators; shares compounds with TRPC6 inh; membrane potential dye fluorescence; AID 488924; membrane potential signal change, % at 10 µM; 2,400 tested, 51% active;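 active = membrane potential signal moves up or down beyond 5 SD from buffer-only wells, on both duplicate plates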
HEK293 MPD ctr 2-2 = second counter-screen for TRPC6 modulators: effect in parental HEK293 cells; shares compounds with TRPC6 inh; membrane potential dye fluorescence; after compound, maximal acetylcholine stimulation; inhibition, % at 10 µM; 2,400 tested, 14% active; AID 488926;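 active = membrane potential signal drops by more than 5 SD from the mean control signal, in both duplicate plates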
TRPC4/MOR mod = mouse TRPC4 off-target activity of TRPC6 modulators; percent change from control (negative = decrease, positive = increase), % at 10 µM; shares compounds with TRPC6 inh; 2,400 tested, 69% active; HEK293 TRPC4/mu-opioid, membrane potential fluorescence;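 active = membrane potential signal moved up or down beyond 5 SD of buffer control wells, in both duplicate plates, actives on both sides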
TRPC4 ctr inh 2 = second selectivity test of TRPC6 modulators against mouse TRPC4; shares compounds with TRPC6 inh; HEK293 TRPC4/mu-opioid, membrane potential dye fluorescence; stimulated with maximal-effect DAMGO; inhibition, % at 10 µM; 2,400 tested, 55% active; AID 488928;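 active = drop in membrane potential signal beyond 5 SD of the control wells in both duplicate plates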;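 note: TRPC4 counter screen for TRPC6 hits run under conditions tuned for TRPC6 not TRPC4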
TRPC6 block conf = mouse TRPC6 inhibitor confirmation. AID 488960. inhibition, % at 10 µM. shares compounds with TRPC6 inh. 3,300 tested, 43% active. HEK293-TRPC6, membrane potential dye, ACh-evoked depolarization;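 active = fluorescence ratio falls more than 5 SD below the full-stimulation control mean, in both duplicate runs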;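 note: integrated fluorescence ratio of peak minus minimum over baseline after agonist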
TRPC6 act conf = mouse TRPC6 activator confirmation; AID 488961; HEK293-TRPC6 membrane potential dye fluorescence, FDSS; shares compounds with TRPC6 inh; activation, % at 10 µM; 2,800 tested, 11% active;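 active = ratio signal rise beyond 5 SD above unstimulated control wells' mean, seen in both duplicate runs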
Hits are given with their value; - = inactive; . = no result shown.

SMILES	TRPC4 agonist	TRPC4 block	Kir21 block	TRPC6 inh	TRPC4 potent	TRPC6 activator	HEK293 MPD ctr-2	HEK293 MPD ctr 2-2	TRPC4/MOR mod	TRPC4 ctr inh 2	TRPC6 block conf	TRPC6 act conf	others
O=C(NCC(c1ccco1)N1CCCC1)c1ccccc1Sc1ccc(C(F)(F)F)cc1[N+](=O)[O-] (stereo unspecified)	-	-	-	-6.62	-	-	.	.	.	.	-	-	TRPC4 spec 2=-;TRPC4 spec=3.1%;HEK293 MPD ctr 2-1=245.0%;HEK293 MPD ctr-1=-
N#CC(c1cccc(Cl)c1)c1ccc2c(C(F)(F)F)cc(C(F)(F)F)nc2n1 (stereo unspecified)	-	-	-	-10.3	-	-	.	.	.	.	74.9%	-	TRPC4 spec 2=-;TRPC4 spec=0.8%;HEK293 MPD ctr 2-1=-;HEK293 MPD ctr-1=0.4%
COC(=O)c1ccc(CN2CCC(n3nccc3NC(=O)C3CCCC3)CC2)cc1	-	-	-	-	-	-	.	.	.	.	.	.
CSC1=NCCN1C(=O)C12CC3CC(CC(C3)C1)C2	-	-	-	-	-	-	.	.	.	.	.	.
Cc1ccc(OCC(O)CN2CCC(Cc3ccccc3)CC2)c(C)c1 (stereo unspecified)	-	-	-4.58	-5.33	-	-	448.5%	-	93.5%	81.0%	46.5%	.
COc1cc(OC)c(OC)cc1CN1CCCC(C(=O)c2ccccc2SC)C1 (stereo unspecified)	-	-	-	-	-	-	.	.	.	.	.	.
N#CCOC(=O)[C@H](Cc1ccccc1)N1C(=O)c2ccccc2C1=O	-	-	-	-7.13	-	-	.	.	.	.	-	-	TRPC4 spec 2=-;TRPC4 spec=-0.7%;HEK293 MPD ctr 2-1=-;HEK293 MPD ctr-1=-
Cc1cccc(N2CCN(C(=O)c3ccc4c(c3)c(C)c(C)n4C)CC2C)c1 (stereo unspecified)	-	-	-	-5.1	-	-	-	-	-	-	-	-
Cn1c(=O)[nH]c(=O)c2c1nc(SCCN1CCCCC1)n2Cc1ccccc1	-	-	-	-	-	-	.	.	.	.	.	.
CC(Oc1ccccc1)C(=O)Nc1cccc(NC(=O)c2ccco2)c1 (stereo unspecified)	-	-	-	-	-	-	.	.	.	.	.	.
CN1CCN(c2ccc(CNS(=O)(=O)c3ccccc3)cc2)CC1	-	-	-	-	-	-	.	.	.	.	.	.
N#CC1=C(N)OC2=C(CC/C2=C\c2ccccc2)C1c1ccccc1 (stereo unspecified)	-	-	-	-	13	27.2	576.0%	-	21.0%	-	-	48.5%
CCN(CC)CCN(Cc1cc2cc3c(cc2[nH]c1=O)OCO3)C(=S)NCc1ccco1	-	-	-	-5.5	-	-	-	-	-	58%	-	.
CN(/C(=N/S(=O)(=O)c1ccccc1)c1ccccc1)S(=O)(=O)c1ccccc1	-	-	-	-6.5	-	-	-	-	10%	-	-	-
Oc1ccc(/C=N/N=C/c2ccc(O)c(O)c2)cc1O	-	-	-	-	-	-	.	.	.	.	.	.
CCc1ccc(/C=C2/SC(=S)N(CCC(=O)NCCCN3CCOCC3)C2=O)cc1	-	-	-	-5.8	-	-	-	-	-	45%	39%	-
CCOC(=O)c1ccc(NC(=S)N2CCCC(C)C2)cc1 (stereo unspecified)	-	-	-	-5	-	-	-	-	-	-	-	-
c1ccc(Cn2c(-c3ccccc3)c[n+]3c2SCCC3)cc1	-	-	-	-9.92	-	-	.	.	.	.	68.1%	-	TRPC4 spec 2=-;TRPC4 spec=-;HEK293 MPD ctr 2-1=39.5%;HEK293 MPD ctr-1=-
Cc1ccc(S(=O)(=O)c2nc(S(C)(=O)=O)sc2N2CCCCC2C)cc1 (stereo unspecified)	-	-	-	-	-	-	.	.	.	.	.	.
S=C(Nc1ccc(Nc2ccccc2)cc1)Nc1ccccn1	-	-	-	-	-	-	.	.	.	.	.	.
CCN1CCN(c2c(Cl)cccc2NC(=O)c2ccc([N+](=O)[O-])cc2)CC1	99	-	-	-5.9	-	-	-225%	-	-34%	63%	-	-
COc1cc(C(CCN2CCCC(C)C2)c2c(OC)cc(OC)c3c(-c4ccccc4)cc(=O)oc23)cc(OC)c1OC (stereo unspecified)	-	-	-	-7.81	-	-	.	.	.	.	-	-	TRPC4 spec 2=44.0%;TRPC4 spec=-11.1%;HEK293 MPD ctr 2-1=-;HEK293 MPD ctr-1=-
CCc1c(C)c(C#N)c2nc3ccccc3n2c1NCCN(C)C	-	-	-	-9.5	-	-	-85%	112%	-18%	76%	78%	-
O=C(O)C1C2C=CC(C2)C1C(=O)NCc1cccs1 (stereo unspecified)	-	-	-	-	-	-	.	.	.	.	.	.
FC(F)(F)c1cccc(-c2nc3nc(Cl)c(Cl)nc3[nH]2)c1	-	-	-	-	-	-	.	.	.	.	.	.
O=C1Nc2ccccc2OC1CC(=O)N1CCN(c2cccc(C(F)(F)F)c2)CC1 (stereo unspecified)	-	-	-	-9.73	-	-	.	.	.	.	-	-	TRPC4 spec 2=-;TRPC4 spec=-;HEK293 MPD ctr 2-1=-;HEK293 MPD ctr-1=-
O=C(CN1C2=NCCCN2c2ccccc21)c1ccc(Br)s1	-	-	-	-	-	-	.	.	.	.	.	.
N=c1c(C(=O)NCCN2CCOCC2)cc2c(=O)n3ccccc3nc2n1Cc1ccc(F)cc1	-	-	-	-7.7	-	-	-74%	90%	-17%	45%	56%	-
CC1(C)CC(=O)N(Cc2ccccc2)C(=O)C1	-	-	-	-	-	-	.	.	.	.	.	.
O=C(Nc1ccc(Cl)cc1)c1ccc2nsnc2c1	-	-	-	-	-	-	.	.	.	.	.	.

Screens deposited in PubChem BioAssay by Johns Hopkins Ion Channel Center.
